Data published in ChEMBL document CHEMBL1153843, “Synthesis and biological evaluation of novel luteolin derivatives as antibacterial agents” (2009).
In brackets after ≈: the same amount, converted by molar mass.

system: Bacillus subtilis; assay: Antibacterial activity against Bacillus subtilis after 24 hrs by MTT method; type: functional
Method in brief: (§1)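 MIC by broth microdilution in MH medium, with MTT colorimetric read-out. Compounds come from a 50 mg/mL DMSO stock and are serially diluted in the plates. Inoculum is about 10⁵ cfu/mL, incubated at 37 °C for 24 h. The MIC is first read visually. MTT at 2 mg/mL in PBS (0.01 mol/L, pH 7.4) is then added, with a further 4–5 h at room temperature.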

MIC [µg/mL] | SMILES
6.25 (≈ 14.3 µM) | O=c1cc(-c2ccc3c(c2)OCCO3)oc2cc(OCCNC3CCCCC3)cc(O)c12
3.12 (≈ 7.02 µM) | O=c1cc(-c2ccc3c(c2)OCCO3)oc2cc(OCCNCc3ccccc3)cc(O)c12
6.25 (≈ 14.8 µM) | O=c1cc(-c2ccc3c(c2)OCCO3)oc2cc(OCCN3CCCCC3)cc(O)c12
6.25 (≈ 14.7 µM) | O=c1cc(-c2ccc3c(c2)OCCO3)oc2cc(OCCN3CCNCC3)cc(O)c12
12.5 (≈ 29.8 µM) | O=c1cc(-c2ccc3c(c2)OCCO3)oc2cc(OCCBr)cc(O)c12
12.5 (≈ 30.4 µM) | CCN(CC)CCOc1cc(O)c2c(=O)cc(-c3ccc4c(c3)OCCO4)oc2c1
12.5 (≈ 28.4 µM) | CCCN(CCC)CCOc1cc(O)c2c(=O)cc(-c3ccc4c(c3)OCCO4)oc2c1
6.25 (≈ 14.3 µM) | CN1CCN(CCOc2cc(O)c3c(=O)cc(-c4ccc5c(c4)OCCO5)oc3c2)CC1
12.5 (≈ 30.4 µM) | CCCCNCCOc1cc(O)c2c(=O)cc(-c3ccc4c(c3)OCCO4)oc2c1
12.5 (≈ 30.4 µM) | CC(C)CNCCOc1cc(O)c2c(=O)cc(-c3ccc4c(c3)OCCO4)oc2c1
12.5 (≈ 31.3 µM) | O=c1cc(-c2ccc3c(c2)OCCO3)oc2cc(OCCNCCO)cc(O)c12

system: Escherichia coli; assay: Antibacterial activity against Escherichia coli after 24 hrs by MTT method; type: functional; method in brief: as §1

MIC [µg/mL] | SMILES
25 (≈ 57.1 µM) | O=c1cc(-c2ccc3c(c2)OCCO3)oc2cc(OCCNC3CCCCC3)cc(O)c12
12.5 (≈ 28.1 µM) | O=c1cc(-c2ccc3c(c2)OCCO3)oc2cc(OCCNCc3ccccc3)cc(O)c12
12.5 (≈ 29.5 µM) | O=c1cc(-c2ccc3c(c2)OCCO3)oc2cc(OCCN3CCCCC3)cc(O)c12
12.5 (≈ 29.4 µM) | O=c1cc(-c2ccc3c(c2)OCCO3)oc2cc(OCCN3CCNCC3)cc(O)c12
25 (≈ 59.6 µM) | O=c1cc(-c2ccc3c(c2)OCCO3)oc2cc(OCCBr)cc(O)c12
25 (≈ 60.8 µM) | CCN(CC)CCOc1cc(O)c2c(=O)cc(-c3ccc4c(c3)OCCO4)oc2c1
25 (≈ 56.9 µM) | CCCN(CCC)CCOc1cc(O)c2c(=O)cc(-c3ccc4c(c3)OCCO4)oc2c1
12.5 (≈ 28.5 µM) | CN1CCN(CCOc2cc(O)c3c(=O)cc(-c4ccc5c(c4)OCCO5)oc3c2)CC1
25 (≈ 60.8 µM) | CCCCNCCOc1cc(O)c2c(=O)cc(-c3ccc4c(c3)OCCO4)oc2c1
25 (≈ 60.8 µM) | CC(C)CNCCOc1cc(O)c2c(=O)cc(-c3ccc4c(c3)OCCO4)oc2c1
25 (≈ 62.6 µM) | O=c1cc(-c2ccc3c(c2)OCCO3)oc2cc(OCCNCCO)cc(O)c12

system: Staphylococcus aureus; assay: Antibacterial activity against Staphylococcus aureus after 24 hrs by MTT method; type: functional; method in brief: as §1

MIC [µg/mL] | SMILES
12.5 (≈ 28.6 µM) | O=c1cc(-c2ccc3c(c2)OCCO3)oc2cc(OCCNC3CCCCC3)cc(O)c12
6.25 (≈ 14 µM) | O=c1cc(-c2ccc3c(c2)OCCO3)oc2cc(OCCNCc3ccccc3)cc(O)c12
12.5 (≈ 29.5 µM) | O=c1cc(-c2ccc3c(c2)OCCO3)oc2cc(OCCN3CCCCC3)cc(O)c12
12.5 (≈ 29.4 µM) | O=c1cc(-c2ccc3c(c2)OCCO3)oc2cc(OCCN3CCNCC3)cc(O)c12
25 (≈ 59.6 µM) | O=c1cc(-c2ccc3c(c2)OCCO3)oc2cc(OCCBr)cc(O)c12
25 (≈ 60.8 µM) | CCN(CC)CCOc1cc(O)c2c(=O)cc(-c3ccc4c(c3)OCCO4)oc2c1
12.5 (≈ 28.4 µM) | CCCN(CCC)CCOc1cc(O)c2c(=O)cc(-c3ccc4c(c3)OCCO4)oc2c1
12.5 (≈ 28.5 µM) | CN1CCN(CCOc2cc(O)c3c(=O)cc(-c4ccc5c(c4)OCCO5)oc3c2)CC1
25 (≈ 60.8 µM) | CCCCNCCOc1cc(O)c2c(=O)cc(-c3ccc4c(c3)OCCO4)oc2c1
25 (≈ 60.8 µM) | CC(C)CNCCOc1cc(O)c2c(=O)cc(-c3ccc4c(c3)OCCO4)oc2c1
25 (≈ 62.6 µM) | O=c1cc(-c2ccc3c(c2)OCCO3)oc2cc(OCCNCCO)cc(O)c12

system: Pseudomonas fluorescens; assay: Antibacterial activity against Pseudomonas fluorescens after 24 hrs by MTT method; type: functional; method in brief: as §1

MIC [µg/mL] | SMILES
12.5 (≈ 28.6 µM) | O=c1cc(-c2ccc3c(c2)OCCO3)oc2cc(OCCNC3CCCCC3)cc(O)c12
6.25 (≈ 14 µM) | O=c1cc(-c2ccc3c(c2)OCCO3)oc2cc(OCCNCc3ccccc3)cc(O)c12
12.5 (≈ 29.5 µM) | O=c1cc(-c2ccc3c(c2)OCCO3)oc2cc(OCCN3CCCCC3)cc(O)c12
6.25 (≈ 14.7 µM) | O=c1cc(-c2ccc3c(c2)OCCO3)oc2cc(OCCN3CCNCC3)cc(O)c12
12.5 (≈ 29.8 µM) | O=c1cc(-c2ccc3c(c2)OCCO3)oc2cc(OCCBr)cc(O)c12
12.5 (≈ 30.4 µM) | CCN(CC)CCOc1cc(O)c2c(=O)cc(-c3ccc4c(c3)OCCO4)oc2c1
6.25 (≈ 14.2 µM) | CCCN(CCC)CCOc1cc(O)c2c(=O)cc(-c3ccc4c(c3)OCCO4)oc2c1
6.25 (≈ 14.3 µM) | CN1CCN(CCOc2cc(O)c3c(=O)cc(-c4ccc5c(c4)OCCO5)oc3c2)CC1
6.25 (≈ 15.2 µM) | CCCCNCCOc1cc(O)c2c(=O)cc(-c3ccc4c(c3)OCCO4)oc2c1
12.5 (≈ 30.4 µM) | CC(C)CNCCOc1cc(O)c2c(=O)cc(-c3ccc4c(c3)OCCO4)oc2c1
6.25 (≈ 15.6 µM) | O=c1cc(-c2ccc3c(c2)OCCO3)oc2cc(OCCNCCO)cc(O)c12
